Measured values published in ChEMBL document CHEMBL3124917, “Design, synthesis, and biological evaluation of deuterated C-aryl glycoside as a potent and long-acting renal sodium-dependent glucose cotransporter 2 inhibitor for the treatment of type 2 diabetes” (J Med Chem, 2014).

Assays:
Rattus norvegicus [1] = experiment: Antidiabetic activity in Sprague-Dawley rat assessed as urinary glucose excretion at 1 mg/kg, po administered 1 hr prior to glucose challenge measured after 1 to 24 hrs relative to dapagliflozin; format: functional, Urine
Method in brief: (§1)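 Overnight-fasted Sprague-Dawley rats, n = 3 per group, dosed 1 mg/kg by oral gavage in 30% PEG400; controls received vehicle. Oral glucose (2 g/kg, 10 mL/kg) given 1 h post-dose. Urine collected in metabolic cages at 0–4 and 4–24 h, glucose measured on a biochemistry analyzer. Expressed as % of reference positive control; mean ± SD.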

Rattus norvegicus [2] = experiment: Antidiabetic activity in Sprague-Dawley rat assessed as urinary glucose excretion at 1 mg/kg, po administered 1 hr prior to glucose challenge measured after 4 to 24 hrs relative to dapagliflozin; format: functional, Urine; method in brief: as §1
Rattus norvegicus [3] = experiment: Antidiabetic activity in Sprague-Dawley rat assessed as urinary glucose excretion at 1 mg/kg, po administered 1 hr prior to glucose challenge measured after 1 to 4 hrs relative to dapagliflozin; format: functional, Urine; method in brief: as §1
[4] = AUC (0 to infinity) in Sprague-Dawley rat at 3 mg/kg, po by LC-MS/MS analysis; format: ADME, organism-based; set-up: time infinity, dose 3 mg/kg, route oral; details: plasma
Method in brief: (§2)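 Male Sprague-Dawley rats, n = 4 per group, overnight-fasted. Oral gavage of 3 or 1 mg/kg in 30% PEG400; i.v. arm at 1 mg/kg. Orbital plexus blood taken under ether at 0.083–24 h; plasma deproteinized and assayed by LC-MS/MS. Noncompartmental parameters derived; mean ± SD reported.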

Canis familiaris [5] = experiment: Antidiabetic activity in Beagle dog assessed as urinary glucose excretion at 0.03 mg/kg, po administered 1 hr prior to glucose challenge measured after 1 to 24 hrs relative to dapagliflozin; format: functional, Canis lupus familiaris, Urine
Method in brief: (§3)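 Overnight-fasted beagle dogs, n = 3 per group, given 0.03 mg/kg orally by gavage in 10% PEG400; vehicle controls received 10% PEG400. Oral glucose (2 g/kg, 5 mL/kg) given 1 h post-dose. Urine collected in metabolic cages at 0–8 and 8–24 h, glucose read on a biochemistry analyzer. Expressed as % of reference positive control; mean ± SD.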

Canis familiaris [6] = experiment: Antidiabetic activity in Beagle dog assessed as urinary glucose excretion at 0.03 mg/kg, po administered 1 hr prior to glucose challenge measured after 8 to 24 hrs relative to dapagliflozin; format: functional, Canis lupus familiaris, Urine
Method in brief: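 Overnight-fasted beagle dogs, n = 3 per group, given 0.03 mg/kg orally by gavage in 10% PEG400; vehicle controls received 10% PEG400. Oral glucose (2 g/kg, 5 mL/kg) given 1 h post-dose. Expressed as % of reference positive control; mean ± SD.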

Canis familiaris [7] = experiment: Antidiabetic activity in Beagle dog assessed as urinary glucose excretion at 0.03 mg/kg, po administered 1 hr prior to glucose challenge measured after 1 to 8 hrs relative to dapagliflozin; format: functional, Canis lupus familiaris, Urine; method in brief: as §3
[8] = AUC (0 to infinity) in Sprague-Dawley rat at 1 mg/kg, po by LC-MS/MS analysis; format: ADME, organism-based; set-up: time infinity, dose 1 mg/kg, route oral; details: plasma; method in brief: as §2
[9] = Half life in Sprague-Dawley rat at 1 mg/kg, po by LC-MS/MS analysis; format: ADME, organism-based; set-up: dose 1 mg/kg, route oral; details: in vivo; method in brief: as §2
Rattus norvegicus [10] = experiment: Antidiabetic activity in Sprague-Dawley rat assessed as reduction in blood glucose AUC at 0.1 mg/kg, po administered 1 hr prior to glucose challenge measured after 60 to 120 mins by oral glucose tolerance test relative to control; format: functional; set-up: scale not given: the % may be the effect or the level left
Method in brief: (§4)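 Overnight-fasted male Sprague-Dawley rats, n = 5 per group, dosed orally at 0.1, 0.3, 1, 3 or 10 mg/kg in 30% PEG400 1 h before oral glucose challenge (20%, 2 g/kg). Blood glucose measured by glucometer from −60 to 120 min.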

[11] = Oral bioavailability in Sprague-Dawley rat at 1 mg/kg by LC-MS/MS analysis; format: ADME, organism-based; details: in vivo; method in brief: as §2
Rattus norvegicus [12] = experiment: Antidiabetic activity in Sprague-Dawley rat assessed as reduction in blood glucose AUC at 10 mg/kg, po administered 1 hr prior to glucose challenge measured after 60 to 120 mins by oral glucose tolerance test relative to control; format: functional; set-up: scale not given: the % may be the effect or the level left; method in brief: as §4
Rattus norvegicus [13] = experiment: Antidiabetic activity in Sprague-Dawley rat assessed as reduction in blood glucose AUC at 0.3 mg/kg, po administered 1 hr prior to glucose challenge measured after 60 to 120 mins by oral glucose tolerance test relative to control; format: functional; set-up: scale not given: the % may be the effect or the level left; method in brief: as §4
[14] = Tmax in Sprague-Dawley rat at 1 mg/kg, po by LC-MS/MS analysis; format: ADME, organism-based; set-up: dose 1 mg/kg, route oral; details: in vivo; method in brief: as §2
[15] = Half life in Sprague-Dawley rat at 1 mg/kg, iv by LC-MS/MS analysis; format: ADME, organism-based; set-up: dose 1 mg/kg, route intravenous; details: in vivo; method in brief: as §2
[16] = biological target: T1, Sodium/glucose cotransporter 1 (Homo sapiens, UniProt P13866); experiment: Inhibition of full length human SGLT1 assessed as methyl-alpha-D-[U-14C]glucopyranoside uptake after 2 hrs by cell-based topcount scintillation counting analysis
T1 sequence (P13866 whole entry): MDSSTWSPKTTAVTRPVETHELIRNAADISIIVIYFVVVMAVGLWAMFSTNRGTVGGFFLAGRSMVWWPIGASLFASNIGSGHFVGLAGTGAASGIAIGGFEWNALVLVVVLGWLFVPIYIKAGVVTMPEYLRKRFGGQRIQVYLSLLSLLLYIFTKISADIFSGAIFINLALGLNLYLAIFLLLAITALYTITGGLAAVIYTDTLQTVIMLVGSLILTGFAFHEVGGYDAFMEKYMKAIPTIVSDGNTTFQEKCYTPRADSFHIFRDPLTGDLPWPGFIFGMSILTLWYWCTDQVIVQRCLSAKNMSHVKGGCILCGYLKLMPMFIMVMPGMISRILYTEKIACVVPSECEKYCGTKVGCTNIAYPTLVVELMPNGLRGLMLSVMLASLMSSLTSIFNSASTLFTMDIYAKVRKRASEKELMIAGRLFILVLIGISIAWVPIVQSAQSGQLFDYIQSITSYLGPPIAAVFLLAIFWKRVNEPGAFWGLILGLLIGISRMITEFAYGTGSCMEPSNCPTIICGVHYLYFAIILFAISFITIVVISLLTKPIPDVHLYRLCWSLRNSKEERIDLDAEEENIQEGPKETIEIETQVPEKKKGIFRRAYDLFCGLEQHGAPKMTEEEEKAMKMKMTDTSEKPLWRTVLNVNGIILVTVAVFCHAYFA

Rattus norvegicus [17] = experiment: Antidiabetic activity in Sprague-Dawley rat assessed as reduction in blood glucose AUC at 1 mg/kg, po administered 1 hr prior to glucose challenge measured after 60 to 120 mins by oral glucose tolerance test relative to control; format: functional; set-up: scale not given: the % may be the effect or the level left; method in brief: as §4
[18] = AUC (0 to infinity) in Sprague-Dawley rat at 1 mg/kg, iv by LC-MS/MS analysis; format: ADME, organism-based; set-up: time infinity, dose 1 mg/kg, route intravenous; details: plasma; method in brief: as §2
[19] = Clearance in Sprague-Dawley rat at 1 mg/kg, iv by LC-MS/MS analysis; format: ADME, organism-based; set-up: dose 1 mg/kg, route intravenous; details: in vivo; method in brief: as §2
Rattus norvegicus [20] = experiment: Antidiabetic activity in Sprague-Dawley rat assessed as reduction in blood glucose AUC at 3 mg/kg, po administered 1 hr prior to glucose challenge measured after 60 to 120 mins by oral glucose tolerance test relative to control; format: functional; set-up: scale not given: the % may be the effect or the level left; method in brief: as §4
[21] = Cmax in Sprague-Dawley rat at 1 mg/kg, po by LC-MS/MS analysis; format: ADME, organism-based; set-up: dose 1 mg/kg, route oral; details: in vivo; method in brief: as §2
[22] = biological target: T2, Sodium/glucose cotransporter 2 (Homo sapiens, UniProt P31639); experiment: Inhibition of full length human SGLT2 assessed as methyl-alpha-D-[U-14C]glucopyranoside uptake after 1.5 hrs by cell-based topcount scintillation counting analysis
T2 sequence (P31639 whole entry): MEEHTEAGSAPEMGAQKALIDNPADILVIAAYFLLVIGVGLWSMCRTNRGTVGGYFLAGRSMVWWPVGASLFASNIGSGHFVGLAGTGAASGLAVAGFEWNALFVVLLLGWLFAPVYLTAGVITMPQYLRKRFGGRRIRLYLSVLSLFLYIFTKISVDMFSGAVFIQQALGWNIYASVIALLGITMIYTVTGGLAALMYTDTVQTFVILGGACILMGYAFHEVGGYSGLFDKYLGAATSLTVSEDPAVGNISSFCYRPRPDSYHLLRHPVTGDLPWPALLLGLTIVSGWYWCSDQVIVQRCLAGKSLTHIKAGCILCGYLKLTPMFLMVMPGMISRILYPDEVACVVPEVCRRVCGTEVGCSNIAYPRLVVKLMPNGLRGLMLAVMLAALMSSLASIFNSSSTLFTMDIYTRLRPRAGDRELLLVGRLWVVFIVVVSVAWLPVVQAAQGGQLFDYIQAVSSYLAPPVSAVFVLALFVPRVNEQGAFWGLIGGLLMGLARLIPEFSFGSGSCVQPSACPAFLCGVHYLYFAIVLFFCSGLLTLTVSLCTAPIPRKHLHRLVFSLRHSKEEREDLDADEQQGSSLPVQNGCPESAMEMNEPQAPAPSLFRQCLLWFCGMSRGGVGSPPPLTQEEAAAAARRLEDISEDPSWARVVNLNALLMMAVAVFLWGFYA

[23] = Drug metabolism in Sprague-Dawley rat assessed as compound remaining at 50 mg/kg, po after 5 days by HPLC analysis; format: ADME, organism-based; set-up: dose 50 mg/kg, route oral; details: in vivo, read-out: Drug metabolism

Structure (SMILES) | Activity (Rattus norvegicus [1]) [mg] | Activity (Rattus norvegicus [2]) [mg] | Activity (Rattus norvegicus [3]) [mg] | AUC(0-inf) [4] [ng·h/mL] | Activity (Canis familiaris [5]) [mg] | Activity (Canis familiaris [6]) [mg] | Activity (Canis familiaris [7]) [mg] | AUC(0-inf) [8] [ng·h/mL] | half-life [9] [min] | bioavailability [11] [%] | Tmax [14] [h] | half-life [15] [min] | AUC(0-inf) [18] [ng·h/mL] | clearance [19] [mL/min/kg] | Cmax [21] [ng/mL] | remaining at 120 h [23] [%] | further results
[2H]C([2H])(c1ccc(OCC)cc1)c1cc([C@@H]2O[C@H](CO)[C@@H](O)[C@H](O)[C@H]2O)ccc1Cl | 2220 | 2060 | 168 | 16100 | 10200 | 6830 | 3400 | – | – | – | – | – | – | – | – | – | –
[2H]C([2H])(c1ccc(OC([2H])([2H])C([2H])([2H])[2H])cc1)c1cc([C@@H]2O[C@H](CO)[C@@H](O)[C@H](O)[C@H]2O)ccc1Cl | 2080 | 1940 | 137 | 22400 | 15400 | 11000 | 4360 | – | – | – | – | – | – | – | – | – | –
[2H]C([2H])([2H])Oc1ccc(Cc2cc([C@@H]3O[C@H](CO)[C@@H](O)[C@H](O)[C@H]3O)ccc2Cl)cc1 | 2230 | 1980 | 251 | 7000 | 14700 | 11200 | 3480 | 1020 | 210 | 76.3 | 1.56 | 161 | 1330 | 12.7 | 257 | 87 | Activity (Rattus norvegicus [10]): 18.6%; Activity (Rattus norvegicus [12]): 5%; Activity (Rattus norvegicus [13]): 20.7%; IC50 [16]: 900 nM; Activity (Rattus norvegicus [17]): 26.7%; Activity (Rattus norvegicus [20]): 21.6%; IC50 [22]: 2.5 nM
COc1ccc(Cc2cc([C@@H]3O[C@H](CO)[C@@H](O)[C@H](O)[C@H]3O)ccc2Cl)cc1 | 1890 | 1660 | 233 | 5350 | 14500 | 10900 | 3620 | 943 | 194 | 77 | 1.75 | 125 | 1220 | 14 | 165 | 73 | –
CCOc1ccc(Cc2cc([C@@H]3O[C@H](CO)[C@@H](O)[C@H](O)[C@H]3O)ccc2Cl)cc1 [DAPAGLIFLOZIN] | – | – | – | 11700 | – | – | – | – | – | – | – | – | – | – | – | 43 | –
